Tests used:
Format in all cases: functional, cell-based
MRC5 = assay: Antiproliferative activity against human MRC5 cells after 72 hrs by MTT assay; conditions: MRC5, 72 h
In short: (§1)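 Seeded at 5 × 10^3 cells/well in 96-well plates after harvesting in exponential growth and trypan blue counting. MRC-5 are normal foetal lung fibroblasts. Exposure was 72 h, with MTT colorimetric read-out. Results are means (SD) of three independent experiments done in quadruplicate.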

HeLa = assay: Antiproliferative activity against human HeLa cells after 72 hrs by MTT assay; in short: as §1
Jurkat = assay: Antiproliferative activity against human Jurkat cells after 72 hrs by MTT assay
In short: (§2)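 Exponentially growing cells were counted by trypan blue exclusion and seeded at 10^4 cells/well in 96-well plates to keep growth logarithmic. Cells were exposed to compound for 72 h, then read by tetrazolium (MTT) colorimetry. IC50 is the concentration giving 50% growth inhibition versus untreated control. Values are means (SD) of three independent experiments, each in quadruplicate.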

HL-60 = assay: Antiproliferative activity against human HL60 cells after 72 hrs by MTT assay; conditions: HL-60, 72 h; in short: as §2
Raji = assay: Antiproliferative activity against human Raji cells after 72 hrs by MTT assay
In short: as §2, with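 “colorimetry.” for “colorimetry. IC50 is the concentration giving 50% growth inhibition versus untreated control.”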

K562 = assay: Antiproliferative activity against human K562 cells after 72 hrs by MTT assay; conditions: K562, 72 h
In short: as §2, with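 “colorimetry.” for “colorimetry. IC50 is the concentration giving 50% growth inhibition versus untreated control.”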

SMILES	IC50 (HeLa) [µM]	IC50 (Jurkat) [µM]	IC50 (HL-60) [µM]	IC50 (Raji) [µM]	IC50 (K562) [µM]	IC50 (MRC5) [µM]
O=C1CC[C@@H]([C@@H](O)[C@H](O)[C@H](O)c2ccccc2)O1	2.34	2.23	0.09	2.21	0.54	> 100
O=C1CC2O[C@H](Cc3ccccc3)C(O)C2O1 (single isomer, unassigned)	4.42	2.52	43.8	1.03	0.51	> 100

Second part, led by results:

IC50 (HeLa) [µM]	IC50 (Jurkat) [µM]	IC50 (HL-60) [µM]	IC50 (Raji) [µM]	IC50 (K562) [µM]	SMILES	IC50 (MRC5) [µM]
5.69	0.36	0.12	1.01	0.23	O=C1C[C@H]2O[C@H]([C@H](OC(=O)c3ccccc3)c3ccccc3)[C@H](O)[C@H]2O1	> 100
8.32	32.5	> 100	18.4	0.41	O=C1C[C@H]2O[C@H]([C@H](O)c3ccccc3)[C@H](O)[C@H]2O1	> 100
		> 100		3.56	O=C(/C=C/c1ccccc1)O[C@H](c1ccccc1)[C@H]1O[C@@H]2CC(=O)O[C@@H]2[C@H]1O [(+)-CRASSALACTONE C]	> 100

Source: ChEMBL document CHEMBL1177850, “Design, synthesis and antiproliferative activity of styryl lactones related to (+)-goniofufurone” (Eur J Med Chem, 2010)
